hERG protect: hERG (human) protection from proarrhythmic block; CHO-hERG, FluxOR thallium flux, dofetilide IC70 present; activation (rescue from dofetilide block), less the hit threshold, % at 10 µM; actives 0.51% (n = 310,000); AID 1511;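 active = activation above the mean of controls blocked by dofetilide plus 5 SD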;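 note: thallium influx through hERG after potassium depolarization seen as dye fluorescence rise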
KCNQ1 act: human KCNQ1 channel potentiation or activation. B-score at 10 µM. AID 2648. CHO-K1 KCNQ1, thallium flux FluxOR fluorescence; active compounds read high. actives 0.35% (n = 310,000). P51787;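 active = fluorescence ratio B-score, a plate-corrected score, at least three library SD, with initial intensity B-score within 5 SD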
Target sequence (P51787 whole entry, looked up): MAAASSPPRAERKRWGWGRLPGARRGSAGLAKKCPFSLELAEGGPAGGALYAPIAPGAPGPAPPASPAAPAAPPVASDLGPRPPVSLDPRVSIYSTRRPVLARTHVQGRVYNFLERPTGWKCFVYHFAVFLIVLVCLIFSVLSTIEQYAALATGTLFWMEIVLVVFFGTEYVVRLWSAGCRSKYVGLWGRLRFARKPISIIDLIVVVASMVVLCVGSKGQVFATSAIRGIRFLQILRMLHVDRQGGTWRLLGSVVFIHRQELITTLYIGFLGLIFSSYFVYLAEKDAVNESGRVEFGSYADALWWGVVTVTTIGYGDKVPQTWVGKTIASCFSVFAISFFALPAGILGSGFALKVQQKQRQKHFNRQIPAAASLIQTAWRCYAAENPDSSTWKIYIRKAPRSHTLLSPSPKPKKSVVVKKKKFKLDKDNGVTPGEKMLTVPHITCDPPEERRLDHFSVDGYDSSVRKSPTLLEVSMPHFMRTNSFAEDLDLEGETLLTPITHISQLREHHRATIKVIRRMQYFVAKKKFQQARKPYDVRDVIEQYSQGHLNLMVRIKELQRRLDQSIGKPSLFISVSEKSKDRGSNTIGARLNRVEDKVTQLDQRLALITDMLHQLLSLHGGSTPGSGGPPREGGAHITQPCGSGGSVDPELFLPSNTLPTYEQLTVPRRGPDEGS
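Assay system: CHO-K1 cells stably expressing KCNQ1. Medium: assay buffer for compound exposure, DMSO matched across wells. Timing: 37 °C overnight plating, 90-min dark dye load, 20-min compound pretreatment. Signal: kinetic FluxOR fluorescence, 10 s baseline plus 110 s post-stimulus.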
KCNK9 inh: inhibitors of human KCNK9 two-pore domain potassium channel | actives 1.2% (n = 310,000) | B-score at 10 µM | HEK293 KCNK9, FluxOR thallium flux fluorescence; active compounds read low | AID 488922 | Q9NPC2;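 active = ratio B-score over 3 SD below the library mean, with starting fluorescence within 5 SD of its mean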;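 note: negative B-score means less thallium flux so channel inhibition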
Kir21 inh: inhibitors of mouse Kir2.1 inward-rectifier potassium channel | B-score at 10 µM | actives 0.85% (n = 310,000) | AID 1672 | HEK293-Kir2.1, FluxOR thallium flux fluorescence; active compounds read low | P35561;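 active = fluorescence ratio B-score at or below minus 3 SD of library scores, with starting-brightness B-score within 2 SD, cut at about -4.2 in these data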;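 note: channel flux triggered by added potassium and thallium sulfate stimulus; B-score of peak minus minimum fluorescence over baseline after thallium stimulus; more negative B-score means stronger Kir2.1 block with less thallium influx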
KCNQ1 block: blocks the human KCNQ1 potassium channel; P51787; CHO-K1 KCNQ1, FluxOR thallium flux fluorescence; active compounds read high; B-score at 10 µM; actives 1.3% (n = 310,000);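 active = compounds whose thallium flux B-score, printed positive for inhibition, exceeds three library SD while starting fluorescence stays within three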;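 note: channel opened by potassium depolarization with thallium stimulus after 20 min compound exposure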
KCNK3 block: human KCNK3 channel inhibition, primary screen; CHO-KCNK3 thallium flux, FluxOR fluorescence; active compounds read low; actives 0.84% (n = 340,000); AID 602410; O14649; B-score at 10 µM;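 active = B-score under library mean minus 4 SD, starting fluorescence ratio at most library mean plus 5 SD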;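 note: more negative B-score means stronger inhibition of thallium flux through KCNK3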
KCNK3 inh conf: human KCNK3 channel inhibition, confirmation assay; shares compounds with KCNK3 block; CHO-KCNK3 thallium flux, FluxOR fluorescence; 0% buffer, 100% carvedilol maximal block; ratio percent of control, % at 10 µM; actives 99% (n = 2,400); AID 651638;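 active = ratio percent of control, averaged over triplicates, above buffer control mean plus 5 SD, cut at about 64% in these data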;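 note: ratio is the fluorescence rise from min to max over baseline after thallium stimulus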
KCNK3 noninduced: counter-screen for KCNK3 inhibitors: effect in non-induced cells. shares compounds with KCNK3 block. non-induced KCNK3 parental cells, FluxOR thallium flux; active compounds read low. thallium flux ratio (lower = more inhibition) at 10 µM. actives 40% (n = 2,400);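 active = thallium flux ratio, averaged over three wells, more than 5 SD below the buffer control mean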;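 note: host cells are CHO cells without KCNK3 induction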
Of the large screens only hits and unclear results are named; the others gave an inactive call (follow-up assays come after a bar, where shown). Hits are enriched below; roughly 3.8% of the tested compounds scored in any of these assays.

CC1=CC2=NC(=O)/C(=C/c3coc4ccc(Cl)cc4c3=O)C(=N)N2O1	KCNQ1 block 10, KCNK3 block -9.21 | KCNK3 inh conf 133.7 | KCNK3 noninduced 0.0867
Cc1ccc(C(=O)Nc2cccc3cccnc23)cc1C	KCNK3 block -9.9 | KCNK3 inh conf 95 | KCNK3 noninduced inactive
CC(=O)Oc1c(I)cc(I)cc1C(=O)Nc1ccc(Cl)cc1	KCNQ1 block 7, KCNK3 block -11 | KCNK3 inh conf 123 | KCNK3 noninduced 0.13
COc1ccc(OC)c(NC(=S)N2c3ccccc3CC2C)c1 (centres undefined)	KCNK3 block -9.09 | KCNK3 inh conf 105.0 | KCNK3 noninduced inactive
CN(CCCCOc1ccc(F)cc1)Cc1ccccc1	none
COc1ccc(OC)c(-c2csc(NC(=O)Cc3ccccc3F)n2)c1	KCNK9 inh -6.7 | KCNK3 inh conf 98 | KCNK3 noninduced inactive
Cc1cc(C)c2nc3sc(C(=O)N4CCOCC4)c(N)c3cc2c1	KCNK3 block -10.7 | KCNK3 inh conf 115.0 | KCNK3 noninduced 0.133
CC1(C(=O)OCC(=O)Nc2nc(-c3ccc(F)c(F)c3)cs2)CC1(Cl)Cl (centres undefined)	KCNK3 block -10 | KCNK3 inh conf 140 | KCNK3 noninduced 0.14
Cc1cc(C(=O)NNC(=O)CCCOc2ccccc2)c(C)o1	none
Cc1ccc(C(=O)C=CNNC(=O)c2ccccc2)cc1	none
Oc1c(/C=C/C=C/C=Nc2ccccc2)sc(=S)n1Cc1ccccc1	none
Cc1cc(C)nc(N(C#N)Cc2cccc3ccccc23)n1	KCNK3 block -9.2 | KCNK3 inh conf 74 | KCNK3 noninduced inactive
O=C(Cn1ncn2c(cc3sccc32)c1=O)NC1CCCC1	none
COC(=O)C1=C(C)N(C2CCCCC2)C(=O)/C1=C\c1cccs1	KCNK3 block -9.8 | KCNK3 inh conf 98 | KCNK3 noninduced 0.14
Cc1ccc2nc(-c3ccccc3)cc(C(=O)N(C)CC(=O)Nc3ccccc3Br)c2c1	KCNK3 block -14 | KCNK3 inh conf 110 | KCNK3 noninduced inactive
C=CCn1c(SCC(=O)N(CC)C2CCS(=O)(=O)C2)nc2ccccc2c1=O (centres undefined)	none
O=C(Nc1ccc(Br)cc1F)c1ccc2c(c1)N(Cc1ccccc1)C(=O)CS2=O (centres undefined)	KCNK3 block -13 | KCNK3 inh conf 100 | KCNK3 noninduced inactive
CNc1cc(C)c(C#N)c2nc3ccccc3n12	none
O=C(Nc1nc(-c2ccccc2)cs1)C1c2ccccc2Oc2ccccc21	KCNK9 inh -7.23, KCNK3 block -8.77 | KCNK3 inh conf 119.3 | KCNK3 noninduced inactive
CCOc1ccc(OCC(O)CN2CCc3ccccc3C2)cc1 (centres undefined)	none
O=C(Nc1cccc(-c2nc3ccccc3[nH]2)c1)c1ccccn1	KCNK9 inh -7.07, KCNK3 block -12.6 | KCNK3 inh conf 108.7 | KCNK3 noninduced inactive
CCOC(=O)C1=C(CSc2nc(CC)c(C)cc2C#N)OC(N)=C(C#N)C1c1ccccc1 (centres undefined)	KCNK3 block -9.8 | KCNK3 inh conf 109 | KCNK3 noninduced inactive
Cc1nc2ccccc2c(=O)n1NC(=O)c1cc(Br)ccc1Cl	none
Cc1ccc(Br)cc1S(=O)(=O)N1CCN(c2ccccc2)CC1	KCNK3 block -10.7 | KCNK3 inh conf 101.7 | KCNK3 noninduced 0.151
COCCc1ncc(CN2CCCC(C(=O)Nc3cccc(-c4cccc(C)c4)c3)C2)cn1 (centres undefined)	KCNK3 block -9 | KCNK3 inh conf 91.3 | KCNK3 noninduced inactive
CN(C(=O)c1ccc(S(=O)(=O)N2CCCC2)cc1)C1CCS(=O)(=O)C1 (centres undefined)	none
CC(OC(=O)c1cccc(S(=O)(=O)N2CCCC2)c1)C(=O)c1ccccc1 (centres undefined)	none
CN(CC(=O)Nc1ccc(F)c(F)c1F)C(=O)c1cc(S(=O)(=O)N(C)C)ccc1N1CCCC1	none (no result: hERG protect, KCNQ1 act, KCNK9 inh, Kir21 inh, KCNQ1 block)
Cn1c(=O)c2c(ncn2CC(=O)N/N=C/c2ccc(Br)s2)n(C)c1=O	none
Cc1ccc(-c2onc(C)c2C)cc1S(=O)(=O)N1CCOc2ccccc21	KCNK3 block -9.81 | KCNK3 inh conf 126.0 | KCNK3 noninduced 0.146
Cc1ccc(CN2CCN(/N=C/c3ccc(Cl)c([N+](=O)[O-])c3)CC2)cc1	KCNK3 block -8.73 | KCNK3 inh conf 121.0 | KCNK3 noninduced inactive
O=[N+]([O-])c1ccc(S(=O)(=O)Nc2nc3ccccc3nc2Nc2ccccc2)cc1	KCNK3 block -11 | KCNK3 inh conf 107 | KCNK3 noninduced inactive
O=C(CSc1ccccc1Cl)N1CCC(c2nc3ccccc3s2)CC1	KCNK3 block -9.83 | KCNK3 inh conf 107.3 | KCNK3 noninduced inactive
COc1cc(NC(=O)CN2C(=O)COc3ccc(S(=O)(=O)N4CCCCC4)cc32)cc(OC)c1	KCNK3 block -8.8 | KCNK3 inh conf 113 | KCNK3 noninduced inactive
CN(NS(=O)(=O)c1ccccc1)c1nc2ccccc2nc1C(F)(F)F	none
CN1CCN(C2Cc3cc(F)ccc3Sc3ccc(Cl)cc32)CC1 (centres undefined)	KCNK3 block -10.1 | KCNK3 inh conf 113.7 | KCNK3 noninduced inactive
Cc1ccc(S(=O)(=O)N(C)C)cc1NC(=O)COc1ccccc1C(=O)Nc1ccccc1	none
Cc1ccc(NS(=O)(=O)c2ccc(-c3cnc(C4CC4)o3)cc2)c(C)c1	KCNK3 block -10.1 | KCNK3 inh conf 131.7 | KCNK3 noninduced 0.145
CCCCC(=O)Oc1c(S(=O)(=O)c2ccccc2)c(C)nn1C(C)(C)C	KCNK3 block -10 | KCNK3 inh conf 118 | KCNK3 noninduced inactive
CCOC(=O)c1sc2nc(C)nc(NCc3ccc(F)cc3)c2c1C	KCNK3 block -10 | KCNK3 inh conf 116 | KCNK3 noninduced 0.15
CCOC(=O)c1ccc(NS(=O)(=O)c2c(C)[nH]c(C)c2C(=O)N2CCCCC2)cc1	none
CCCOC(=O)C[N+](C)(C)CCOC1CC2CCC1(C)C2(C)C (centres undefined)	none
COc1ccc(CN(C)C(=O)c2ccc(NS(=O)(=O)c3ccc(F)cc3)cc2)c(OC)c1OC	none
CCOc1ccc(NC(=S)NC(=O)c2c(Cl)cnn2CC)c([N+](=O)[O-])c1	none

Assay outcomes (PubChem)
